Where “and” joins values, the source holds several entries; their conditions need not be identical. Equal entries are not always repeated. Calls of active or inactive are those of the source.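 The calls were made as follows: active = inhibition above 20% at 50 µM; inactive = the rest.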
Molecular target: Kelch-like ECH-associated protein 1 (Homo sapiens) (UniProt Q14145)
Assay: competitive SPR blockade of Keap1/Nrf2 binding – biophysical, dry powder, orthogonal assay for Keap1-Nrf2 interaction inhibitor project, confirmation (AID 651876)
Conditions: Keap1 Kelch binding to Nrf2 peptide, stronger effect = higher value
Method in brief: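 System – Keap1 Kelch domain, biochemical · Probe or stimulus – biotinylated 16mer Nrf2 peptide captured on streptavidin CM5 surface · Timing – room-temperature preincubation, 25 °C binding · Signal – Double-referenced surface plasmon resonance, initial association-phase slopes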

Kelch-like ECH-associated protein 1 (Homo sapiens), sequence (Q14145 whole entry, looked up): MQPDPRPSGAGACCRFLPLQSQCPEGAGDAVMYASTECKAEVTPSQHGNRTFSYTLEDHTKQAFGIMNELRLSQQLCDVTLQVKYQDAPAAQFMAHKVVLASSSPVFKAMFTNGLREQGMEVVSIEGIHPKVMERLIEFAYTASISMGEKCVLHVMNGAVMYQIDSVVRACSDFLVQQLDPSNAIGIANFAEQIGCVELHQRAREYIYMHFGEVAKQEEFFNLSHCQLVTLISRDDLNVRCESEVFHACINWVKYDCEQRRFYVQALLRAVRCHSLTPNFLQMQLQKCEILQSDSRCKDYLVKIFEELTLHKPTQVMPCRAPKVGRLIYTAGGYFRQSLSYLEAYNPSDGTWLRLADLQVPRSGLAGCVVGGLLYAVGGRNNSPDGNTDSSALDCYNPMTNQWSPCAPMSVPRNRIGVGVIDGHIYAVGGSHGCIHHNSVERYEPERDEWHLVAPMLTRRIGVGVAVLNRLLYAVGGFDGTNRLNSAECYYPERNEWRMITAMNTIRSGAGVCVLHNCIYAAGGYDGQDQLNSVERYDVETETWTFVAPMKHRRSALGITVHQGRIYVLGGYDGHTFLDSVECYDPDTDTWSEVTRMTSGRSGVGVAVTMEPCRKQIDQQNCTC

Row | inhibition (at 50 µM) | inhibition (inhibition, at 5 µM) | SMILES
1 | 43.8% | 6.9% | O=C(NCCCN1CCOCC1)c1ccccc1C(=O)NC[C@@H]1c2ccccc2CCN1C(=O)C1CCCCC1C(=O)O (stereo not given in full)
2 | 68.1% | 18.5% | O=C(O)C1CCCCC1C(=O)N1CCc2ccccc2C1CN1C(=O)c2ccccc2S1(=O)=O (stereo not given)
3 | 47.1% | 3.3% | O=C(NCCc1ccccc1)c1ccccc1C(=O)NC[C@@H]1c2ccccc2CCN1C(=O)C1CCCCC1C(=O)O (stereo not given in full)
4 | 13.9% (inactive) | 9.6% | CC(=O)Nc1cc(NS(=O)(=O)c2c(C)cc(C)cc2C)c2ccccc2c1O
5 | 11.4% (inactive) | -2.3% | O=C(O)CCC(=O)N1CCc2ccccc2C1CN1C(=O)c2ccccc2C1=O (stereo not given)
6 | 2.3% (inactive) | 6.4% | O=C(O)CCCC(=O)N1CCc2ccccc2C1CN1C(=O)c2ccccc2C1=O (stereo not given)
7 | 3.2% (inactive) | -2% | O=C(O)C1CCCCC1C(=O)N1CCc2ccccc2C1c1ccccc1 (stereo not given)
8 | 1.5% (inactive) | -0.6% | Cc1cc(C)c(S(=O)(=O)Nc2ncnc3ccccc23)c(C)c1
9 | 1.6% (inactive) | -0.6% | COC(=O)[C@H]1CCCC[C@H]1C(=O)N1CCc2ccccc2[C@H]1CN1C(=O)c2ccccc2C1=O
10 | 1.1% (inactive) | -5.2% | C=CC(=O)NC[C@@H]1c2ccccc2CCN1C(=O)[C@@H]1CCCC[C@@H]1C(=O)O
11 | 8.8% (inactive) and 2.3% (inactive) | -2.2% and 0.5% | O=C(O)[C@H]1CCCC[C@H]1C(=O)N1CCc2ccccc2C1CCN1C(=O)c2ccccc2C1=O (stereo not given in full)
12 | 83% | 38.6% | NC(=O)c1ccccc1C(=O)NC[C@@H]1c2ccccc2CCN1C(=O)[C@@H]1CCCC[C@@H]1C(=O)O
13 | 9.9% (inactive) | 1.9% | O=C(O)c1ccccc1C(=O)N1CCc2ccccc2C1CN1C(=O)c2ccccc2C1=O (stereo not given)
14 | 36.9% | 7% | O=C(Cc1ccccc1)NC[C@@H]1c2ccccc2CCN1C(=O)[C@@H]1CCCC[C@@H]1C(=O)O
15 | -9.9% (inactive) | -3.5% | Cc1ccc(S(=O)(=O)NNc2nc(NCC(N)=O)nc3ccccc23)cc1
16 | -0.2% (inactive) | 1.1% | O=C1c2ccccc2C(=O)N1CC1=NCCc2ccccc21
17 | 2.1% (inactive) | -2.4% | O=C(O)CC(=O)N1CCc2ccccc2C1CN1C(=O)c2ccccc2C1=O (stereo not given)
18 | 8% (inactive) | 0% | COc1ccc(CCN=C2C=C(NS(=O)(=O)c3c(C)cc(C)cc3C)c3ccccc3C2=O)cc1
19 | 9.5% (inactive) | 0.9% | O=C(O)c1ccccc1C(=O)NC[C@@H]1c2ccccc2CCN1C(=O)[C@@H]1CCCC[C@@H]1C(=O)O
20 | 17.1% (inactive) | 0.1% | Cc1ccc(S(=O)(=O)NC[C@@H]2c3ccccc3CCN2C(=O)[C@@H]2CCCC[C@@H]2C(=O)O)c(C)c1
21 | 4.3% (inactive) | 5.5% | CCOC(=O)Cc1nc(NS(=O)(=O)c2c(C)cc(C)cc2C)c2ccccc2n1
22 | -4% (inactive) | 3.3% | O=C(O)C1CCCCC1C(=O)NCC1c2ccccc2CCN1C(=O)Cc1ccccc1 (stereo not given)

Row | inhibition (at 50 µM) | inhibition (inhibition, at 5 µM) | SMILES
23 | 6.8% (inactive) | 3.6% | Cc1cc(C)c(S(=O)(=O)Nc2nc(NCCO)nc3ccccc23)c(C)c1
24 | 3.5% (inactive) | 3.1% | O=C1c2ccccc2C(=O)N1CC1c2ccccc2CCN1C(=O)Cc1ccccc1 (stereo not given)
25 | -2.5% (inactive) | -6% | CCOC(=O)C(C(=O)OCC)c1nc(NS(=O)(=O)c2c(C)cc(C)cc2C)c2ccccc2n1
26 | 8.32% (inactive) | 11.9% | CCOC(=O)C(C(=O)OCC)c1cc(CN2C(=O)c3ccccc3C2=O)c2ccccc2n1
27 | 13.5% (inactive) | 0.4% | O=C(O)C1CCCCC1C(=O)N1CCCCC1CN1C(=O)c2ccccc2C1=O (stereo not given)
28 | 3.6% (inactive) | 5% | O=C(NC[C@@H]1c2ccccc2CCN1C(=O)[C@@H]1CCCC[C@@H]1C(=O)O)OCC1c2ccccc2-c2ccccc21
29 | -4.2% (inactive) and -2.2% (inactive) | -12.8% and -7.2% | COc1ccccc1CCNC(=O)[C@@H]1c2ccccc2CCN1C(=O)C1CCCCC1C(=O)O (stereo not given in full)
30 | 39.3% | 7.3% | O=C(NC[C@@H]1c2ccccc2CCN1C(=O)[C@@H]1CCCC[C@@H]1C(=O)O)c1ccccc1CO
31 | 30.3% | 1.7% | O=C(O)[C@@H]1CCCN1C(=O)N1CCc2ccccc2[C@H]1CN1C(=O)c2ccccc2C1=O
32 | 105% | 79.7% | Cc1cc(C)c(S(=O)(=O)Nc2cc(C(C(=O)OC(C)C)C(=O)C(F)(F)F)c(O)c3ccccc23)c(C)c1 (stereo not given)
33 | 65.5% | 19.1% | O=C(O)C1CCCCC1C(=O)N1CCc2ccccc2C1CN1C(=O)[C@H]2CCCC[C@H]2C1=O (stereo not given in full)
34 | 86.4% | 49.5% | Cc1ccccc1S(=O)(=O)Nc1cc(C(C(=O)OC(C)C)C(=O)C(F)(F)F)c(O)c2ccccc12 (stereo not given)
35 | 7% (inactive) | -1.7% | O=S(=O)(Nc1nc(NCC2CCCCC2)nc2ccccc12)c1ccccc1
36 | 36.7% | 5.6% | NC(=O)[C@H]1CCCC[C@H]1C(=O)N1CCc2ccccc2[C@H]1CN1C(=O)c2ccccc2C1=O
37 | 6.8% (inactive) | 3.3% | COC(=O)C1CCCCC1C(=O)N1CCc2ccccc2C1CN1C(=O)c2ccccc2C1=O (stereo not given)
38 | 77% | 36.6% | O=C(O)C1CCCCC1C(=O)N1CCc2ccccc2C1CN1C(=O)Cc2ccccc2C1=O (stereo not given)
39 | 26.7% | 4% | O=C(O)[C@H]1CCCC[C@H]1C(=O)N1CCc2ccccc2[C@H]1CNS(=O)(=O)c1ccc([N+](=O)[O-])cc1
40 | 8.5% (inactive) | 1.1% | COC(=O)CNc1nc(NS(=O)(=O)c2c(C)cc(C)cc2C)c2ccccc2n1
41 | -0.6% (inactive) | -11.6% | O=C(O)C1CCCCC1C(=O)N1CCc2ccccc2[C@H]1C(=O)NC12CC3CC(CC(C3)C1)C2 (stereo not given in full)
42 | 97% | 57.8% | Cc1ccc(S(=O)(=O)Nc2cc(C(C(=O)OC(C)C)C(=O)C(F)(F)F)c(O)c3ccccc23)c(C)c1 (stereo not given)
43 | -3.5% (inactive) | 1.5% | O=C(NC[C@@H]1c2ccccc2CCN1C(=O)[C@@H]1CCCC[C@@H]1C(=O)O)c1ccccc1
44 | 22.7% | -1% | O=C(NC[C@@H]1c2ccccc2CCN1C(=O)[C@@H]1CCCC[C@@H]1C(=O)O)c1ccc(CCl)cc1

Row | inhibition (at 50 µM) | inhibition (inhibition, at 5 µM) | SMILES
45 | 12.9% (inactive) | -3.1% | O=C(O)[C@H]1CCCC[C@H]1C(=O)N1CCc2ccccc2[C@H]1CNS(=O)(=O)c1ccccc1
46 | 21.5% | 1.1% | O=C(O)/C=C\C(=O)N1CCc2ccccc2C1CN1C(=O)c2ccccc2C1=O (stereo not given)
47 | 80.3% | 30.2% | Cc1ccc(S(=O)(=O)Nc2cc(C(C(=O)OC(C)C)C(=O)C(F)(F)F)c(O)c3ccccc23)cc1 (stereo not given)
48 | 2.1% (inactive) | -0.3% | O=C1c2ccccc2C(=O)N1C[C@@H]1c2ccccc2CCN1C(=O)C1CCCCC1
49 | 4.8% (inactive) | 3.9% | CCOC(=O)C(C(=O)OCC)c1cc(CNS(=O)(=O)c2ccc(C)cc2C)c2ccccc2n1
50 | 10.5% (inactive) | -5.37% | Cc1ccc(S(=O)(=O)NC2=CC(=N[C@@H](C)C(=O)OC(C)(C)C)C(=O)c3ccccc32)c(C)c1
51 | 0.3% (inactive) | 0.3% | O=C(O)[C@H]1CCCC[C@H]1C(=O)NC(CN1C(=O)c2ccccc2C1=O)c1ccccc1 (stereo not given in full)
52 | 24.9% | -1.2% | O=C(NC[C@@H]1c2ccccc2CCN1C(=O)[C@@H]1CCCC[C@@H]1C(=O)O)c1ccc(CN2CCOCC2)cc1
53 | 7.85% (inactive) | -2.91% | O=C(Oc1cc(CN2C(=O)c3ccccc3C2=O)c2ccccc2[n+]1[O-])c1cccc(Cl)c1
54 | -3.7% (inactive) | -5.5% | O=C(O)C1CCCCC1C(=O)N1CCc2ccccc2[C@H]1C(=O)NCCc1ccccc1 (stereo not given in full)
55 | 1.9% (inactive) | -4.5% | Cc1cc(C)c(S(=O)(=O)Nc2nc(C(C(=O)OC(C)C)C(=O)C(F)(F)F)nc3ccccc23)c(C)c1 (stereo not given)
56 | 42.4% | 4.9% | O=C(O)[C@H]1C2C=CC(C2)[C@H]1C(=O)N1CCc2ccccc2C1CN1C(=O)c2ccccc2C1=O (stereo not given in full)
57 | – | 0.2% and -3.9% | Cc1ccc(S(=O)(=O)NC(=O)[C@@H]2c3ccccc3CCN2C(=O)[C@@H]2CCCC[C@@H]2C(=O)O)cc1
58 | 28.3% | 4.9% | Cc1ccc(S(=O)(=O)NNc2nc(C(C(=O)OC(C)C)C(=O)C(F)(F)F)nc3ccccc23)cc1 (stereo not given)
59 | 93.1% | 65.9% | COC(=O)C(C(=O)OC)c1cc(NS(=O)(=O)c2c(C)cc(C)cc2C)c2ccccc2c1O
60 | – | 12.5% and -3.6% | O=C(O)[C@H]1CCCC[C@H]1C(=O)N1CCC2=C(CCCC2)C1CN1C(=O)c2ccccc2C1=O (stereo not given in full)
61 | 3.3% (inactive) | 1% | CC(C)CNc1nc(NS(=O)(=O)c2ccccc2)c2ccccc2n1
62 | 32.1% | 7.5% | O=C(NCCO)c1ccccc1C(=O)NC[C@@H]1c2ccccc2CCN1C(=O)C1CCCCC1C(=O)O (stereo not given in full)
63 | 3.7% (inactive) | -1.3% | O=C(O)[C@H]1CCCC[C@H]1C(=O)N1CCc2ccccc2[C@H]1CNc1nc(Cl)nc2ccccc12
64 | 5.5% (inactive) | 3.8% | O=C(O)C1CCCCC1C(=O)Nc1ccccc1CN1C(=O)c2ccccc2C1=O (stereo not given)
65 | -0.9% (inactive) | -1.1% | Cc1ccc(S(=O)(=O)NNc2nc(N3CC(O)CC3C(=O)O)nc3ccccc23)cc1 (stereo not given)
66 | 77.7% | 27.7% | O=C(O)C1CCCCC1C(=O)N1CCc2ccccc2C1CN1Cc2ccccc2C1=O (stereo not given)

Source: PubChem BioAssay AID651876 (Broad Institute, 2012)
